High-throughput results from PubChem BioAssay.
PREPL inh: human PREPL enzyme inhibition | Q4J6C6 | recombinant PREPL, fluorescence polarization activity-based probe | inhibition, % at 5.96 µM | 320,000 compounds, 0.68% hits | AID 2751;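 note: 0% = enzyme with DMSO and 100% = wells lacking enzyme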
Target sequence (Q4J6C6 whole entry, looked up): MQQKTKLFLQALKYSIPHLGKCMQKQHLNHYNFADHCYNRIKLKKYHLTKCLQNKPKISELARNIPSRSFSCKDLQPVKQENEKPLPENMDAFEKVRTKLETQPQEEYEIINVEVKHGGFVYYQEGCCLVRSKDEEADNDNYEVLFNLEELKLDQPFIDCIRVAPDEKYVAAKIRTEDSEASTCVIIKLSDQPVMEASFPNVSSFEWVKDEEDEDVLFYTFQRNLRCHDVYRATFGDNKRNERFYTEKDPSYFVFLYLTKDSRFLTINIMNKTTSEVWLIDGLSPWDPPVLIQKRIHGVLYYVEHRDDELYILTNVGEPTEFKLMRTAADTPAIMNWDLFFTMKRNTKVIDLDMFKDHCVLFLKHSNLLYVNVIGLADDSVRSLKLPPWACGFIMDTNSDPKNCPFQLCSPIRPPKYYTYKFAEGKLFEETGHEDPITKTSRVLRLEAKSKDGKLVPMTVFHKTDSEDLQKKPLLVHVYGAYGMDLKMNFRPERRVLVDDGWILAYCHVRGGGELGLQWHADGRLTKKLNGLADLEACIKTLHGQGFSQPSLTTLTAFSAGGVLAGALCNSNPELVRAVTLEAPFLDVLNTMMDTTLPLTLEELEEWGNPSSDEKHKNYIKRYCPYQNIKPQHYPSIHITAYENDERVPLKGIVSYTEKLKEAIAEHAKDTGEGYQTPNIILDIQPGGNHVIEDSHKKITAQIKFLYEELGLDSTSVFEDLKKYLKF
GRIN3A LBD mod: modulates the human NR3A ligand-binding domain; NR3A LBD differential scanning fluorimetry, Tm shift; 0% = protein alone, 100% = glycine-bound protein; Tm shift relative to glycine control, % at 25 µM; 340,000 compounds, 2.5% hits; AID 1259313;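 active = melting temperature shift of at least 10% of the positive control shift, at one fixed dose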
Beta cell apopt: beta cell apoptosis inhibition; INS-1E cytokine-induced death, ATP luminescence, 48 h; percent of positive-control rescue, neutral wells zero; AID 435005; protection from apoptosis, % (concentration not given with the values); 300,000 compounds, 0.8% hits;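 active = Every replicate reaches about 75%, or at least half do and their mean reaches it too, limit read from the data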;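 note: 0% = cytokine-treated negative control wells and 100% = positive control rescue; higher means more ATP so stronger rescue from cytokine killing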
CHOP inhibitor: inhibitors of CHOP induction in ER stress response | CHO-K1 CHOP-promoter luciferase, tunicamycin-induced, 15-18 h | inhibition, % at 10 µM | 220,000 compounds, 3.8% hits;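 active = compounds that reduced the stress-induced luciferase reporter signal by more than about 70% of percent inhibition, limit read from the data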;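 note: 0% = tunicamycin plus vehicle and 100% = wells without tunicamycin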
CSC inhib: cancer stem cell inhibition; 300,000 compounds, 1.1% hits; cancer stem cell-like cells viability, luminescence; inhibition, % at 7.5 µM; in the data active = inhibition above about 75%; tested in HMLE shEcad cells
T cruzi repl: T. cruzi replication inhibition | AID 1885 | 300,000 compounds, 1.4% hits | inhibition, % (test concentration not listed) | T. cruzi beta-gal in NIH3T3, luminescence, 90 h;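 active = mean inhibition across valid replicates above about 55%, limit read from the data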;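 note: signal also drops with host cell toxicity which is not excluded here; 0% = plate median of DMSO wells and 100% = zero luminescence signal; higher percent means less beta-gal luminescence so fewer parasites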
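compound dosing = single 50 nL compound addition per well in DMSO | material = NIH/3T3 host cells with β-galactosidase reporter T. cruzi | input = 5,000 host fibroblasts per well | timing = ≥90 h infection period, 3 h prior cell attachment | read-out basis = percent inhibition of parasite-derived β-gal signal | detection = GalScreen β-gal luminescence, detergent lysis, 60 min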
CHOP confirm: confirmation of CHOP induction inhibitors; 2,100 compounds, 45% hits; inhibition, % at 10 µM; CHO-CHOP promoter luciferase reporter, tunicamycin-induced, luminescence; shares compounds with CHOP inhibitor;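 active = mean of three repeat readings of reporter signal inhibition above a set limit, cut at about 70% in these data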;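 note: 0% = tunicamycin plus vehicle and 100% = wells lacking tunicamycin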
PREPL confirm: confirmation of human PREPL enzyme inhibitors | inhibition, % at 5.96 µM | 2,000 compounds, 67% hits | shares compounds with PREPL inh | recombinant PREPL, fluorescence polarization activity probe | AID 2803;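 note: 0% = protein with DMSO and 100% = wells lacking protein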
Active calls of the source: *; · = not tested or not shown. Only some compounds are listed: those with a hit (about 6.7% of all), similar ones and a draw of the others. Cut-off read from the data, not from the text of the source, unless noted: active = inhibition above about 43%; inactive = the rest.

SMILES | PREPL inh | GRIN3A LBD mod | Beta cell apopt | CHOP inhibitor | CSC inhib | T cruzi repl | PREPL confirm | others
C#CCOCCOCCOCCNc1nc(N2CCN(C(=O)[C@H](Cc3ccc(O)cc3)n3cc([C@@H](N)C(C)CC)nn3)CC2)nc(N2CCN(C(=O)[C@H](Cc3cc4ccccc4[nH]3)n3cc([C@@H](N)C(C)CC)nn3)CC2)n1 (some centres undefined) | 46.5* | -2.9 | 12.7 | 7.5 | -11.1 | -14.9 | 41.3
CCOc1ncccc1C(=O)OCC(=O)c1cccc(Br)c1 | 3.3 | -1.0 | · | 26.5 | -8.0 | -11.4 | ·
Cc1ccc(NC(=O)COc2cccc(/C=C3\SC(=S)N(CCC(=O)O)C3=O)c2)cc1Cl | 52.4* | -3.0 | -7.2 | 98.0* | -3.4 | 14.9 | 27.9
Cc1ccc(N=Cc2sc(O)c3ccccc23)cc1 | 50.0* | -0.3 | 2.0 | 14.8 | 6.1 | -9.5 | 54.0*
COc1cc(C(=O)Nc2ccc3c(c2)CCCN3C(=O)c2ccco2)c([N+](=O)[O-])cc1OC | 0.8 | 0.4 | 0.8 | · | -4.0 | -12.2 | ·
O=C(COc1ccccc1-c1ccccc1)NN=C1CCCC1 | 14.6 | -0.9 | -0.7 | 22.3 | -17.8 | -17.9 | ·
C/C(=N\NC(=O)c1cccc(N/N=C(\C)c2ccncc2)c1)c1ccncc1 | 51.9* | -15.1 | 4.3 | 8.2 | -1.0 | 5.8 | 14.9
Cc1ccc2nc3c(cc(C(=O)NCCc4ccccc4)c(=N)n3CCCN3CCOCC3)c(=O)n2c1 | 52.5* | -3.4 | 12.6 | · | 12.5 | 26.6 | 56.4*
CC(C)=C1SC(N2CCN(c3ccc(C)cc3)CC2)=NC1=O | 49.6* | -0.4 | 0.8 | -1.9 | -16.1 | 12.3 | 45.4*
N#C/C(=C\c1cc(Br)ccc1F)C(=O)NC1CC1 | 3.3 | 0.8 | -6.3 | · | -3.7 | -5.2 | ·
CCOC(=O)c1cnc(-n2nc(C)cc2C)nc1NCCc1ccccc1 | 58.3* | -1.1 | 57.1 | 101.1* | -16.1 | 55.2* | 54.5* | CHOP confirm=-8.2
COc1cccc(CN(C)C(=O)c2ccc(OCC(=O)Nc3cccc(C(F)(F)F)c3)c(OC)c2)c1 | 20.2 | -6.1 | 1.5 | · | 26.0 | 14.8 | ·
Cc1cccc(NC(=O)CSc2nc3ccccc3c3nc(CCc4c(C)n[nH]c4C)nn23)c1 | -8.6 | -2.7 | 20.7 | -3.2 | 45.6 | 27.2 | ·
CC(C)(C)OC(=O)[C@H](Cc1ccccc1)NC(=O)c1[nH]cnc1C(=O)N[C@@H](Cc1ccccc1)C(=O)OCc1ccccc1 | 15.8 | -5.7 | -9.2 | · | 10.4 | 0.1 | ·
Cc1ccc(C2=CC(c3ccc(N(C)C)cc3)n3nnnc3N2)cc1 (centres undefined) | 58.7* | -3.7 | 108.3* | 99.8* | 1.3 | 8.1 | 54.2* | CHOP confirm=51.8
COc1ccc(C(CCNCc2ccc(N(C)C)cc2)c2ccccc2)cc1 (centres undefined) | 54.2* | -1.8 | 28.2 | · | 10.2 | 29.4 | 64.0*
O=C1C(NS(=O)(=O)c2cccs2)=C(N2CCN(c3cccc(Cl)c3)CC2)C(=O)c2ccccc21 | 58.0* | -1.0 | 5.8 | 72.7* | 2.7 | 35.0 | 55.9*
N#CC1=C(N)C(C#N)(C#N)C(c2cccnc2)C2CC(c3ccccc3)CC=C12 (centres undefined) | 44.1* | -7.0 | -4.9 | 96.3* | 6.8 | -2.9 | 31.6 | CHOP confirm=32.7
CCCCC1=CC2=C(c3ccco3)C(=O)C(C)(OC(=O)c3ccc(OC)cc3)C(=O)C2=CN1CCN1CCOCC1 (centres undefined) | 59.5* | -2.0 | -2.7 | -12.5 | 8.9 | 2.9 | 46.5*
O=C(NCc1ccco1)c1ccc(CNc2c(N3CCCCC3)c(=O)c2=O)cc1 | 23.9 | 0.2 | -0.2 | -14.2 | 13.6 | -14.0 | ·
O=C(CCn1ccc2ccccc21)Nc1ccc(N2CCOCC2)cc1 | 44.6* | -1.2 | 1.7 | 26.8 | -10.1 | 5.2 | 38.3
CN(C)Cc1c(C(C)(C)O)[nH]c2ccc(C(F)(F)F)cc12 | 3.1 | 0.6 | -5.9 | · | -8.5 | · | ·
COc1cc(NC(=S)N2CCC(C(O)(c3ccccc3)c3ccccc3)CC2)cc(OC)c1 | 3.1 | 6.6 | -9.9 | 15.8 | -1.2 | -30.2 | ·
COc1ccc(-n2c(C)cc(-c3csc(N)n3)c2C)cc1 | 43.3* | -4.8 | 12.5 | 63.0 | 12.3 | 7.8 | 27.8
COCC(=O)N1CCC(Oc2ccc(C(=O)NC(C)c3nc(C)sc3C)cc2)CC1 (centres undefined) | 5.3 | 2.0 | -3.3 | · | 2.5 | 6.8 | ·
O=C(N/N=C/c1ccc(F)cc1)c1sccc1OCc1ccc(F)cc1 | 8.4 | 1.0 | 10.0 | -24.8 | 44.3 | 0.8 | ·
NC(=O)C1CC(=O)N(c2ccc(OCc3ccc(Cl)cc3Cl)cc2)C1 (centres undefined) | 47.3* | -1.7 | 0.5 | -1.6 | 2.4 | -13.6 | 43.0
Cc1ccccc1C1c2[nH]c3ccccc3c2CCN1CCCn1cccn1 (centres undefined) | 2.3 | -1.1 | 1.1 | 11.2 | 2.2 | 8.5 | ·
Nc1nc(CCl)nc(N(c2ccccc2)c2ccccc2)n1 | 0.5 | 1.2 | 23.1 | -40.4 | 2.9 | 36.8 | ·
